The target of assay [1] is Cellular tumor antigen p53 (Homo sapiens) (UniProt P04637). The assay is described as follows: Inhibition of p53-mediated transactivation in human MCF7 cells in presence of 0.5 ug/ml of doxorubicin after 24 hrs by beta-galactosidase reporter gene assay. The assay is classed as cell-based. Put shortly:
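MCF7 cells with a p53-responsive lacZ reporter treated with Dox 0.5 mg ml–1 (so in the source) plus a range of compound concentrations; β-galactosidase measured colorimetrically in cell extracts after 24 h; means ± s.d., n = 3.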

In assay [2] the test system is NCI-H1299. The experiment in a line: Antiapoptotic activity against staurosporine-induced cell death in human H1299 cells assessed as caspase 7 activity at 10 uM after 24 hrs. Type of assay: functional, cell-based.
The subject of assay [3] is NCI-H1299. The assay is described as follows: Antiapoptotic activity against staurosporine-induced cell death in human H1299 cells assessed as caspase 3 activity at 10 uM after 24 hrs. The assay is classed as functional, cell-based.
The test system of assay [4] is HeLa. The experiment in a line: Antiapoptotic activity against staurosporine-induced cell death in human HeLa cells assessed as caspase 7 activity at 10 uM after 24 hrs. Type of assay: functional, cell-based.
Assay [5] deals with HeLa. The assay is described as follows: Antiapoptotic activity against staurosporine-induced cell death in human HeLa cells assessed as caspase 3 activity at 10 uM after 24 hrs. The assay is classed as functional, cell-based.
For assay [6], the target named is Cellular tumor antigen p53 (Homo sapiens) (UniProt P04637). The experiment in a line: Inhibition of p53-mediated transactivation in human MCF7 cells in presence of 50 ug/ml of 5-fluorouracil after 24 hrs by beta-galactosidase reporter gene assay. Type of assay: cell-based. In a few lines: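 MCF7 cells carrying a lacZ reporter under a p53-responsive promoter, treated with 5-FU 50 µg ml–1 across a range of test-agent concentrations. β-galactosidase measured colorimetrically in cell extracts after 24 h drug incubation. Means ± s.d., n = 3.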
Chain of Cellular tumor antigen p53 (Homo sapiens) (P04637 whole entry, looked up): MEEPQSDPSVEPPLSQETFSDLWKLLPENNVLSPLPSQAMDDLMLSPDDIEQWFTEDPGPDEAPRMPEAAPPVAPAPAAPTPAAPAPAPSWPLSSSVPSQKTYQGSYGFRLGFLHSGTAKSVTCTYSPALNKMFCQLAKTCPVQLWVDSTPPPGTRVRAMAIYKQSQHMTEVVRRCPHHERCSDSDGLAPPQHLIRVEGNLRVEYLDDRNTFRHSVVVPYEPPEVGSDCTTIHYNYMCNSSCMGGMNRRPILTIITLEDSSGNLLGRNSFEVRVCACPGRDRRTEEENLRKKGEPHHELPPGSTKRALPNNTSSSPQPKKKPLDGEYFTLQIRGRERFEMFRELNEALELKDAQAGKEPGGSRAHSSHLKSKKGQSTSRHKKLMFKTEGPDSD

The target is the same in assay [7]. The assay is described as follows: Inhibition of p53-dependent transactivation of p21 in gamma-stimulated human ConA cells. Type of assay: cell-based. Put shortly:
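ConA cells given 10 µM test agent and 10 Gy gamma irradiation. Protein extracts taken 6 h post-irradiation and p21 detected by immunoblotting.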

The values below come from ChEMBL document CHEMBL1240314, “Small-molecule inhibitor of p53 binding to mitochondria protects mice from gamma radiation” (2006).

Each structure is given as a SMILES string. The source made the active and inactive calls. The rule behind the calls is not given here.

Regarding `COc1cccc2c1C(=O)c1c(O)c3c(c(O)c1C2=O)C[C@@](O)(C(=O)CO)C[C@@H]3O[C@H]1C[C@H](N)[C@H](O)[C@H](C)O1`, in assay [1], the inhibition result was “inactive”. Regarding `CN[C@@H]1C[C@H]2O[C@@](C)([C@@H]1OC)n1c3ccccc3c3c4c(c5c6ccccc6n2c5c31)C(=O)NC4`, the outcome in the assay with NCI-H1299 [2], with NCI-H1299 [3], in the assay on HeLa [4] and in the assay on HeLa [5] was inactive. As to `O=c1[nH]cc(F)c(=O)[nH]1`, in assay [6], the inhibition entry was “inactive”. On to `Cc1ccc(C(=O)Cn2c3c(sc2=N)CCCC3)cc1`, for which the inhibition result in assay [7] is “Active”.
